NR2E3 ag-1: NR2E3 agonists in two-hybrid cells, primary screen, cell-based, luminescence, CHO-S, Gal4-NCOR/VP16-NR2E3; Photoreceptor-specific nuclear receptor (Homo sapiens), Q9Y5X4; luciferase; inhibition of corepressor binding, % at 3.98 µM; 360,000 tested, 0.35% active; AID 602229, 2012;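 active = inhibition above the mean of all tested compounds plus 3 SD, cut at about 70% in these data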;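 also: 0% = DMSO with NR2E3 transfected cells and 100% = cells lacking NR2E3 construct; higher means lower luciferase signal from less NR2E3 corepressor binding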
Target sequence (Q9Y5X4 whole entry, looked up, the tested form may be a part): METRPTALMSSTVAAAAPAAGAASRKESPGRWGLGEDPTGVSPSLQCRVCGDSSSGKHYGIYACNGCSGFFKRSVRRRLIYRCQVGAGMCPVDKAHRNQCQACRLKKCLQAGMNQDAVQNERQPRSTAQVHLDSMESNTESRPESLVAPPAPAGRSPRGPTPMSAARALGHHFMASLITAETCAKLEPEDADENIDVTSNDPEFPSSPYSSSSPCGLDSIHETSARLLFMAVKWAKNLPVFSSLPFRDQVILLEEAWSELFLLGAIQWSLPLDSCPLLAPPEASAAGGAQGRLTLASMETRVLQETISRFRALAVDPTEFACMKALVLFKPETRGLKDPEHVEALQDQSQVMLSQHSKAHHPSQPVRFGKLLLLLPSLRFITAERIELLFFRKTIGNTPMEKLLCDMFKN
DAX1 inh-1: DAX1 (NR0B1) inhibitors on StAR promoter, primary screen, cell-based, luminescence, SF-1 (NR5A1), full-length DAX-1; HEK293T StAR-luciferase reporter, SF-1/DAX-1 repression relief; inhibition, % at 6.8 µM; 370,000 tested, 1.1% active; AID 652010, 2013;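 active = inhibition above the mean over all tested compounds plus 3 SD, cut at about 3.6% in these data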;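 also: 0% = DAX-1 cells with DMSO and 100% = cells lacking DAX-1 with DMSO; higher inhibition means more luminescence from relief of DAX-1 repression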
NR2E3 ag-2: inhibitors of NR2E3-RetCOR corepressor binding, primary screen, NR2E3 agonist project, biochemical, TR-FRET, GST-NR2E3, biotin-RetCOR. 1536-well. inhibition of corepressor binding, % at 4.78 µM. 320,000 tested, 0.12% active;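 active = percent inhibition above the cutoff of mean plus 3 SD of all tested compounds, set per screening campaign, cut at about 20% in these data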;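 also: 0% = DMSO wells and 100% = biotin wells as full block of FRET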
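Assay system: NR2E3–RetCOR corepressor complex. Quantity: 1.35 nM GST-NR2E3. Buffer or medium: pH 7.5 Tris-based buffer. Reagent: biotinylated RetCOR corepressor at 7 nM final. Schedule: 5 h at 4 °C. Detection: TR-FRET, emission read at 617 and 671 nm. Replicates: one well per compound, singlicate testing.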
JMJD2C inh: inhibitors of GASC-1 histone demethylase, primary screen, biochemical, fluorescence, DELFIA europium; Lysine-specific demethylase 4C (Homo sapiens), Q9H3R0; GST-JMJD2C(1-420) H3K9me3 demethylation; inhibition, % at 2.35 µM; 330,000 tested, 0.069% active; AID 2099, 2009;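 active = more than half of a compound's replicate wells show inhibition beyond 50%, single wells judged on their own value; inconclusive = some, but no more than half, of replicates pass 50% inhibition; inactive = no replicate passes 50% inhibition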;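 also: signal counts dimethyl H3K9 product captured on neutravidin plate; 0% = median of DMSO wells and 100% = 0.3 times that DMSO median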
DAX1 inh-2: DAX1 (NR0B1) inhibitors, primary screen, cell-based, HEK293, Gal4-DAX1, luciferase luminescence; HEK293 Gal4-DAX1 luciferase reporter; inhibition, % at 6.75 µM; 340,000 tested, 0.99% active; AID 504766, 2011;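 active = inhibition above the mean over all tested compounds plus 3 SD, cut at about 4.2% in these data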;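 also: 0% = DAX1-transfected cells with DMSO and 100% = empty-vector control cells with DMSO; inhibition shows as a rise in luminescence from relieved DAX1 repression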
Target sequence (P51843 207-470 limits assumed): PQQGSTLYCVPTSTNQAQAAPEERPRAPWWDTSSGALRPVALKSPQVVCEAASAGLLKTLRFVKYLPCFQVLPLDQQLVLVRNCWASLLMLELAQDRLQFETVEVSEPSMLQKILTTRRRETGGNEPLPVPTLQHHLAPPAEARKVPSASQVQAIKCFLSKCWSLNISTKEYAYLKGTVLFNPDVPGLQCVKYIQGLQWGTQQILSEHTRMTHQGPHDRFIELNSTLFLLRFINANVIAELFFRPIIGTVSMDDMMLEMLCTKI
SMARCA2 activ: SMARCA2 (BRM) function activators, primary screen, cell-based, luminescence, high throughput | MG213 cells, MMTV-luciferase reporter, dexamethasone, overnight | 370,000 tested, 1% active | activation, % at 9.1 µM; in the data active = activation above about 7.8%;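 also: 0% = vehicle wells and 100% = reference activator wells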
NR2E3 ag conf: NR2E3 agonist confirmation in cells, cell-based, luminescence, CHO-S two-hybrid; 2,300 tested, 51% active; CHO-S mammalian two-hybrid NR2E3-NCOR, luciferase luminescence; shares compounds with NR2E3 ag-1; AID 624378, 2012; inhibition, % at 3.98 µM;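 active = average inhibition above a cutoff equal to the mean inhibition of all tested compounds plus one SD, cut at about 70% in these data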;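 also: 0% = DMSO in NR2E3 cells and 100% = DMSO in cells lacking NR2E3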
GAL4-VP16 luc: GAL4-VP16 reporter modulators, confirmation, counter-screen for NR2E3 agonist project, cell-based, luminescence, CHO-S, high throughput; shares compounds with NR2E3 ag-1; CHO-S GAL4-VP16 luciferase reporter; inhibition, % at 3.98 µM; 2,300 tested, 29% active; AID 624379, 2012;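 active = mean inhibition above a cutoff equal to the average over all tested compounds plus one standard deviation, cut at about 70% in these data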;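 also: luciferase from a UAS reporter driven by GAL4-VP16 transactivation; 0% = DMSO with VP16-transfected cells and 100% = DMSO with cells lacking VP16; higher means less reporter light so more repression of VP16 activity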
The depositor's hits bear a star; ? = inconclusive; . = no result shown. A selection: hits, their analogues and other compounds. The true share with any hit is near 3.2%.

SMILES | NR2E3 ag-1 | DAX1 inh-1 | NR2E3 ag-2 | JMJD2C inh | DAX1 inh-2 | SMARCA2 activ | NR2E3 ag conf | GAL4-VP16 luc
CCCCCCCCCCCCN1[C@@H](CC(=O)O)c2cc(F)ccc2S1(=O)=O | 95* | 0 | 0 | -8 | 1 | 0 | 94* | 40
O=C(Nc1nc(-c2ccccn2)cs1)Nc1ccc(F)cc1F | 70* | -1 | 0 | 9 | -2 | 6 | 36 | -20
CCOC(=O)C1(Cc2ccccc2)CCN(Cc2ccnc3ccccc23)CC1 | . | -4 | . | . | . | -8 | . | .
CC(C)(C)c1cc(NC(=O)c2ccc(OC3CCCC3)cc2)no1 | -20 | 1 | 2 | -4 | 1 | 0 | . | .
CN(Cc1ccccc1)C1CCN(Cc2ccccc2[N+](=O)[O-])CC1 | -12 | 0 | 0 | -4 | 2 | -3 | . | .
CCc1ccc(-c2nc(CSCC(=O)NCCCN3CCCC3=O)c(C)o2)cc1 | 71* | 1 | 0 | -8 | -3 | -1 | 90* | 63
COc1ccc(NS(=O)(=O)c2ccc(C(=O)N3CCC(C)CC3)cc2)cc1 | 56 | -2 | . | 11 | -2 | 0 | 25 | 25
O=C(Sc1cccc2cccnc12)c1ccc(F)cc1 | . | -4 | . | . | . | -13 | . | .
On1ccccc1=S | 101* | -7 | 4 | 0 | -5 | -10 | -97 | 4
Cc1ccc2nc(N(CCN(C)C)C(=O)c3ccc4ccccc4c3)sc2c1 | -28 | . | 0 | 8 | 0 | . | . | .
CCCC[C@@H]1C=C(C(=O)O)[C@H](c2ccc(Cl)c(Cl)c2)N1S(=O)(=O)c1ccc(C)cc1 | 85* | 0 | . | 19 | 0 | -4 | 33 | 37
CC(C)(C)OC(=O)N1Cc2ccccc2C[C@H]1C(=O)NCC(=O)Nc1ccc2c(c1)OCCO2 | 59 | -10 | -2 | -7 | 1 | -5 | 27 | 8
Cc1ccccc1-c1nnn(Cc2cccc(S(=O)(=O)N3CCOCC3)c2)n1 | 64 | -2 | -1 | 13 | -1 | -3 | 13 | 31
c1ccc(-c2cnc(-c3ccccn3)nn2)cc1 | -119 | 3 | 7 | -1 | 2 | 7 | . | .
CCOC(=O)C(=O)NNc1ccc(Cl)cc1 | 60 | 0 | 2 | 14 | 1 | 3 | 37 | -18
C=CCN1C(=O)[C@@H](CC(=O)N2CCC(c3ccccc3)CC2)[C@]2(C(=O)OCC)CCCCC/C=C/12 | . | 0 | . | . | . | -3 | . | .
CSc1nc2ccc(NC(=O)CS(=O)(=O)c3ccccc3)cc2s1 | -16 | 2 | . | . | 3 | 3 | . | .
O=C(Nc1ccccc1)C(Cl)C(=O)c1ccccc1 (stereo not given) | -29 | 1 | 8 | -16 | 2 | 5 | . | .
O=C(NCc1ccc(F)c(F)c1)C1CCC(CNS(=O)(=O)c2cccc3cccnc23)CC1 (stereo not given) | . | -1 | . | . | . | -5 | . | .
COCCn1c(C)cc(C(=O)CSc2nnnn2C2CCCC2)c1C | 56 | -2 | 1 | -6 | -3 | -4 | 22 | -54
CSc1nsc(SCC(=O)Nc2nc3ccc(C)cc3s2)n1 | 61 | 0 | 2 | -7 | 0 | -3 | 45 | 32
COc1ccc(NC(=O)/C(Cl)=C(/Cl)S(=O)Cc2ccccc2)cn1 (stereo not given) | 90* | -4 | 2 | 1 | -4 | -7 | 95* | 42
COC(=O)C1CN(Cc2ccc(F)cc2)CCS(=O)(=O)N1Cc1ccc(F)cc1 (stereo not given) | . | -1 | . | . | . | -1 | . | .
CSc1nc(N)nc2c1ncn2CC(=O)N1CCN(Cc2c(C)cc(C)cc2C)CC1 | 80* | -5 | . | 6 | -5 | -4 | 62 | 68
Cc1cc(=O)n(-c2ccc(O)cc2)[nH]1 | 56 | -1 | 14 | -8 | -2 | 0 | -8 | 4
SMILES | NR2E3 ag-1 | DAX1 inh-1 | NR2E3 ag-2 | JMJD2C inh | DAX1 inh-2 | SMARCA2 activ | NR2E3 ag conf | GAL4-VP16 luc
CN(CC(=O)Nc1cccc(F)c1)C(=O)c1ccc(N2CCCC2)c([N+](=O)[O-])c1 | 63 | -1 | -4 | 4 | -2 | -5 | 19 | 23
COC(=O)[C@]12C[C@H](CC(=O)NCCCCc3ccccc3)C(=O)N(Cc3ccco3)C1=C[C@H](COCc1ccccc1)O[C@@H]2C | . | -1 | . | . | . | 1 | . | .
COc1ccc(/C=C2\SC(=O)N(CCCC(=O)Nc3ccc(C(=O)O)cc3)C2=O)cc1 | 88* | -7 | . | . | -5 | -7 | 85* | 92*
O=[N+]([O-])c1ccc(Sc2cccc3cccnc23)c([N+](=O)[O-])c1 | 78* | -3 | 2 | -2 | -1 | -11 | 12 | -24
NC(=O)C(c1ccc(Cl)cc1)c1ccc(Sc2ccc(Cl)cc2)nn1 (stereo not given) | 65 | -1 | 6 | -1 | -1 | -3 | 87* | 71
CC12CCC(=O)C=C1CCC1C2CCC2(C)C(c3csc(N)n3)CCC12 (stereo not given) | 75* | -4 | . | . | -4 | -7 | 94* | 76*
N#CC(C#N)=C(Nc1ccc(F)cc1)SCc1cccc(F)c1 | 81* | -4 | -1 | -2 | -4 | -9 | 89* | 88*
O=C(C1CCCN1S(=O)(=O)c1ccc(Cl)s1)N1CCc2ccccc2C1 (stereo not given) | . | 0 | . | . | . | -4 | . | .
Fc1ccccc1-c1n[nH]c(=S)n1N=Cc1ccc(-c2ccccc2)cc1 | . | 2 | . | . | . | 0 | . | .
COC(=O)[C@]12C[C@H](CC(=O)N3CCCC3)C(=O)N(CCc3ccc(OC)c(OC)c3)C1=C[C@H](C(C)C)O[C@@H]2C1CC1 | . | -1 | . | . | . | -1 | . | .
CCOC(=O)N1CCN(C(=O)C[C@H]2C[C@@]3(C(=O)OC)C(=C[C@H](C(C)C)O[C@@H]3C3CC3)N(Cc3ccco3)C2=O)CC1 | . | -1 | . | . | . | -3 | . | .
Cc1ccc(NS(=O)(=O)c2ccc(-n3cccn3)cc2)c(Br)c1 | 49 | 0 | . | . | 0 | -6 | 62 | 48
